Laboratory results reported in ChEMBL document CHEMBL1129618, “(+/-)-3-[4'-(N,N-dimethylamino)cinnamyl]benzazepine analogs: novel dopamine D1 receptor antagonists” (J Med Chem, 1996).

Experiments:
D(1A) dopamine receptor [1] = biological target: T1, D(1A) dopamine receptor (Rattus norvegicus, UniProt P18901); assay: Dopamine receptor D1 antagonistic activity as ability to block dopamine-stimulated adenylate cyclase in rat caudate; type: functional
D(2) dopamine receptor = D(2) dopamine receptor (Rattus norvegicus, UniProt P61169); assay: Affinity for Dopamine receptor D2 binding measured by sulpiride […] to rat striatal membrane; parameters: species or system Striatum
How it was run: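 Competition binding against [³H]sulpiride at D2 sites in rat striatal (caudate putamen) membranes. Ki values are means ± SEM of at least three determinations, each run in triplicate.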

D(1A) dopamine receptor [2] = biological target: T1, D(1A) dopamine receptor; assay: Affinity for Dopamine receptor D1 binding measured by competition against [3H]-SCH- 23390 to rat striatal membrane; parameters: species or system Striatum
How it was run: (§1)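 Competition binding against [³H]SCH 23390 at D1 sites in rat striatal (caudate putamen) membranes. Ki values are means ± SEM of at least three determinations, each run in triplicate.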

D(1A) dopamine receptor [3] = biological target: T1, D(1A) dopamine receptor; assay: Affinity for dopamine receptor D1 binding measured by competition against [3H]-SCH- 23390 to rat striatal membrane; parameters: species or system Striatum; how it was run: as §1

T1 sequence (P18901 whole entry): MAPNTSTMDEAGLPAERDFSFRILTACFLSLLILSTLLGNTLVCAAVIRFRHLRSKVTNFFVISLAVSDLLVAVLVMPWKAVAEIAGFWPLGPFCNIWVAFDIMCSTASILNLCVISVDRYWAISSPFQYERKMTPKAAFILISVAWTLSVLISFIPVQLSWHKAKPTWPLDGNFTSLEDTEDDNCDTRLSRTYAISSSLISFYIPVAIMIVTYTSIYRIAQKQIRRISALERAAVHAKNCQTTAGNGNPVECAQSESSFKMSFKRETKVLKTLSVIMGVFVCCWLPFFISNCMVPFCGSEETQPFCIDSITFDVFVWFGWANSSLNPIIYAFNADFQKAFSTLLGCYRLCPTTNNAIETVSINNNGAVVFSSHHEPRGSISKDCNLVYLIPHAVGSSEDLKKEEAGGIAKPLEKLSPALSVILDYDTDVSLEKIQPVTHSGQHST
Chain of D(2) dopamine receptor (P61169 whole entry): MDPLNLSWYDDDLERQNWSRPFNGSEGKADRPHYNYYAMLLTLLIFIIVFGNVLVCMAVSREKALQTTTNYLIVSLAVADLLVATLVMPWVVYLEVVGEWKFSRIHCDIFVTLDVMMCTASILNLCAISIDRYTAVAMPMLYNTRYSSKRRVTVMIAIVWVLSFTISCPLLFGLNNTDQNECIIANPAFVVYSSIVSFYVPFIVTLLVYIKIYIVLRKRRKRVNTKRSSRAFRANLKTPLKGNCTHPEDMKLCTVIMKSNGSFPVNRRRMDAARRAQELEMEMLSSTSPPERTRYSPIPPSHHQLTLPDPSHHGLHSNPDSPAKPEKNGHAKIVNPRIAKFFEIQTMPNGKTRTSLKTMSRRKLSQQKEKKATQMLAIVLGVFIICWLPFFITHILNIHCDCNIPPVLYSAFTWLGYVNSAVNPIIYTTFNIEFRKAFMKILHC

Question: `CN(C)CCCCCCN1CCc2cc(Cl)c(O)cc2C(c2ccccc2)C1` (stereo unspecified) was tested. Which Ki (D(1A) dopamine receptor [1]) did it give?
Answer: 21 nM

Question: What about the Ki (D(2) dopamine receptor; read-out: Ki) of the same molecule?
Answer: 4130 nM

Question: `COc1cc2c(cc1Br)CCN(C/C=C/c1ccc(N(C)C)cc1)CC2c1ccccc1` (stereo unspecified) was tested. Which Ki (D(2) dopamine receptor; read-out: Ki) did it give?
Answer: 2000 nM

Question: With `CN(C)c1ccc(/C=C/CN2CCc3cc(Cl)c(O)cc3C(c3ccccc3)C2)cc1` (stereo unspecified) as the molecule, how does the Ki (D(1A) dopamine receptor [1]) read?
Answer: 18.4 nM

Question: What about the Ki (D(2) dopamine receptor; read-out: Ki) of the same molecule?
Answer: 345 nM

Question: With `CN(C)CCCCN1CCc2cc(Cl)c(O)cc2C(c2ccccc2)C1` (stereo unspecified) as the molecule, how does the Ki (D(2) dopamine receptor; read-out: Ki) read?
Answer: 3450 nM

Question: Which Ki (D(1A) dopamine receptor [2]) does the source give for `CN(C)c1ccc(CCN2CCc3cc(Cl)c(O)cc3C(c3ccccc3)C2)cc1` (stereo unspecified) here?
Answer: 88.4 nM

Question: What does the source list for `CN(C)c1ccc(/C=C/CN2CCc3cc(Br)c(O)cc3C(c3ccccc3)C2)cc1` (stereo unspecified)?
Answer: Ki (D(2) dopamine receptor; read-out: Ki): 858 nM; Ki (D(1A) dopamine receptor [3]): 120 nM

Question: With `Oc1cc2c(cc1Br)CCN(C/C=C/c1ccccc1)CC2c1ccccc1` (stereo unspecified) as the molecule, how does the Ki (D(2) dopamine receptor) read?
Answer: Insoluble

Question: And the Ki (D(1A) dopamine receptor [3])?
Answer: 209 nM
